Laboratory results reported in ChEMBL document CHEMBL3769392, “Synthesis, antiproliferative activities, and computational evaluation of novel isocoumarin and 3,4-dihydroisocoumarin derivatives” (Eur J Med Chem, 2016).
Converted amounts (≈) assume the structure as drawn.

Key:
[1] = Cytotoxicity against human HaCaT cells after 48 hrs by SRB assay; assay type: cell-based
Method in brief: (§1)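 Cells kept in RPMI 1640 with 5% FBS and 1% penicillin/streptomycin at 37 °C, 5% CO2, and used at passages 5–12. Seeded at 3 to 5 x 10^4 cells/mL and exposed 48 h to 0.25, 2.5, 25 and 250 µg/mL in DMSO/RPMI (final DMSO ≤ 0.25%). Doxorubicin 0.025–25 µg/mL served as positive control. Fixed with 50% TCA at T0 and at endpoint, SRB protein read at 540 nm. Growth was T0-corrected and GI50 taken by non-linear regression.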

NCI-H460 [2] = test: Selectivity index, ratio of GI50 for human HaCaT cells to GI50 for human NCI-H460 cells; assay type: functional
HaCaT [3] = test: Selectivity index, ratio of GI50 for human HaCaT cells to GI50 for human U251 cells; assay type: functional
MCF7 = test: Antiproliferative activity against human MCF7 cells after 48 hrs by SRB assay; assay type: functional; details: MCF7, 48 h; method in brief: as §1
HT-29 = test: Antiproliferative activity against human HT-29 cells after 48 hrs by SRB assay; assay type: functional; details: HT-29, 48 h; method in brief: as §1
U-251 = test: Antiproliferative activity against human U251 cells after 48 hrs by SRB assay; assay type: functional; details: U-251, 48 h; method in brief: as §1
HaCaT [4] = test: Selectivity index, ratio of GI50 for human HaCaT cells to GI50 for human 786-0 cells; assay type: functional
[5] = Antiproliferative activity against human NCI-ADR-RES cells after 48 hrs by SRB assay; assay type: functional; method in brief: as §1
HaCaT [6] = test: Selectivity index, ratio of GI50 for human HaCaT cells to GI50 for human MCF7 cells; assay type: functional
HaCaT [7] = test: Selectivity index, ratio of GI50 for human HaCaT cells to GI50 for human HT-29 cells; assay type: functional
HaCaT [8] = test: Selectivity index, ratio of GI50 for human HaCaT cells to GI50 for human NCI-ADR-RES cells; assay type: functional
[9] = Antiproliferative activity against human PC3 cells after 48 hrs by SRB assay; assay type: functional; details: PC-3, 48 h; method in brief: as §1
786-0 = test: Antiproliferative activity against human 786-0 cells after 48 hrs by SRB assay; assay type: functional; details: 786-0, 48 h; method in brief: as §1
HaCaT [10] = test: Selectivity index, ratio of GI50 for human HaCaT cells to GI50 for human PC3 cells; assay type: functional
NCI-H460 [11] = test: Antiproliferative activity against human NCI-H460 cells after 48 hrs by SRB assay; assay type: functional; details: NCI-H460, 48 h; method in brief: as §1

SMILES	GI50 at 48 h [1]	RatioGI50 (NCI-H460 [2])	RatioGI50 (HaCaT [3])	GI50 (MCF7)	GI50 (HT-29)	GI50 (U-251)	RatioGI50 (HaCaT [4])	GI50 [5]	RatioGI50 (HaCaT [6])	RatioGI50 (HaCaT [7])	RatioGI50 (HaCaT [8])	GI50 [9]	GI50 (786-0)	RatioGI50 (HaCaT [10])	GI50 (NCI-H460 [11])
COc1ccc2cc(COCCCc3cccnc3)oc(=O)c2c1	26.2 µg/mL (≈ 80.5 µM)	0.89	0.92	26.5 µg/mL (≈ 81.4 µM)	25.8 µg/mL (≈ 79.3 µM)	28.5 µg/mL (≈ 87.6 µM)	0.92	28 µg/mL (≈ 86.1 µM)	0.99	1.02	0.94	25 µg/mL (≈ 76.8 µM)	28.6 µg/mL (≈ 87.9 µM)	1.05	29.6 µg/mL (≈ 91 µM)
COc1ccc2cc(CCCOCCCc3cccnc3)oc(=O)c2c1	27 µg/mL (≈ 76.4 µM)	1.07	1.03	23.8 µg/mL (≈ 67.3 µM)	25 µg/mL (≈ 70.7 µM)	26.3 µg/mL (≈ 74.4 µM)	0.94	19.3 µg/mL (≈ 54.6 µM)	1.13	1.08	1.4	26.3 µg/mL (≈ 74.4 µM)	28.7 µg/mL (≈ 81.2 µM)	1.03	25.2 µg/mL (≈ 71.3 µM)
CCCCCOCCCc1cc2ccc(OC)cc2c(=O)o1	5.5 µg/mL (≈ 18.1 µM)	0.17	0.28	6 µg/mL (≈ 19.7 µM)	28.3 µg/mL (≈ 93 µM)	19.4 µg/mL (≈ 63.7 µM)	0.22	7.4 µg/mL (≈ 24.3 µM)	0.92	0.19	0.74	8 µg/mL (≈ 26.3 µM)	25.5 µg/mL (≈ 83.8 µM)	0.69	32 µg/mL (≈ 105 µM)
COc1ccc2cc(CCCSc3nnnn3-c3ccccc3)oc(=O)c2c1	≥ 250 µg/mL	–	>5.77	45.7 µg/mL (≈ 116 µM)	≥ 250 µg/mL	43.3 µg/mL (≈ 110 µM)	>4.89	≥ 250 µg/mL	>5.47	–	–	144 µg/mL (≈ 366 µM)	51.1 µg/mL (≈ 130 µM)	>1.73	≥ 250 µg/mL
COc1ccc2cc(CO)oc(=O)c2c1	134 µg/mL (≈ 652 µM)	1.44	0.8	32.6 µg/mL (≈ 158 µM)	80.3 µg/mL (≈ 389 µM)	167 µg/mL (≈ 811 µM)	3.57	160 µg/mL (≈ 778 µM)	4.12	1.67	0.84	49.2 µg/mL (≈ 239 µM)	37.6 µg/mL (≈ 182 µM)	2.73	93.2 µg/mL (≈ 452 µM)
O=c1oc(CO)cc2ccccc12	222 µg/mL (≈ 1260 µM)	–	–	89.3 µg/mL (≈ 507 µM)	168 µg/mL (≈ 956 µM)	≥ 250 µg/mL	–	≥ 250 µg/mL	2.49	1.32	–	118 µg/mL (≈ 669 µM)	≥ 250 µg/mL	1.88	≥ 250 µg/mL
COc1ccc2cc(CCCn3nnnc3-c3ccccc3)oc(=O)c2c1	≥ 250 µg/mL	–	>3.71	75.2 µg/mL (≈ 208 µM)	≥ 250 µg/mL	67.4 µg/mL (≈ 186 µM)	>1.12	≥ 250 µg/mL	>3.32	–	–	180 µg/mL (≈ 496 µM)	224 µg/mL (≈ 619 µM)	>1.39	≥ 250 µg/mL
COc1ccc2cc(CCCO)oc(=O)c2c1	29 µg/mL (≈ 124 µM)	1	1	25.8 µg/mL (≈ 110 µM)	29.1 µg/mL (≈ 124 µM)	28.9 µg/mL (≈ 123 µM)	1.08	28.1 µg/mL (≈ 120 µM)	1.12	1	1.03	25.9 µg/mL (≈ 111 µM)	26.9 µg/mL (≈ 115 µM)	1.12	29.1 µg/mL (≈ 124 µM)
CCCCCOCCCC1Cc2ccc(OC)cc2C(=O)O1 (racemic)	32.3 µg/mL (≈ 105 µM)	0.96	1	32.3 µg/mL (≈ 105 µM)	43.5 µg/mL (≈ 142 µM)	32.2 µg/mL (≈ 105 µM)	1.01	42.3 µg/mL (≈ 138 µM)	1	0.74	0.76	29.5 µg/mL (≈ 96.3 µM)	31.9 µg/mL (≈ 104 µM)	1.09	33.7 µg/mL (≈ 110 µM)
COc1ccc2c(c1)C(=O)OC(CO)C2 (racemic)	≥ 250 µg/mL	–	–	250 µg/mL (≈ 1200 µM)	≥ 250 µg/mL	≥ 250 µg/mL	–	≥ 250 µg/mL	>1	–	–	175 µg/mL (≈ 842 µM)	≥ 250 µg/mL	>1.43	≥ 250 µg/mL
COc1ccc2c(c1)C(=O)OC(CCCSc1nnnn1-c1ccccc1)C2 (racemic)	≥ 250 µg/mL	–	–	18.6 µg/mL (≈ 46.9 µM)	13.7 µg/mL (≈ 34.6 µM)	≥ 250 µg/mL	–	132 µg/mL (≈ 333 µM)	>13.44	>18.25	>1.89	45.1 µg/mL (≈ 114 µM)	≥ 250 µg/mL	>5.54	≥ 250 µg/mL
COc1ccc2c(c1)C(=O)OC(CCCn1nnnc1-c1ccccc1)C2 (racemic)	≥ 250 µg/mL	>1.19	>2.29	28.2 µg/mL (≈ 77.4 µM)	31.2 µg/mL (≈ 85.6 µM)	226 µg/mL (≈ 621 µM)	–	142 µg/mL (≈ 390 µM)	>8.87	>8.01	>1.76	23.9 µg/mL (≈ 65.6 µM)	≥ 250 µg/mL	> 10.5	211 µg/mL (≈ 578 µM)
O=C1OC(CO)Cc2ccccc21 (racemic)	≥ 250 µg/mL	–	–	0.66 µg/mL (≈ 3.7 µM)	≥ 250 µg/mL	≥ 250 µg/mL	–	≥ 250 µg/mL	>378.79	–	–	≥ 250 µg/mL	≥ 250 µg/mL	–	≥ 250 µg/mL
COc1ccc2c(c1)C(=O)OC(CCCO)C2 (racemic)	130 µg/mL (≈ 551 µM)	0.96	0.97	80.8 µg/mL (≈ 342 µM)	132 µg/mL (≈ 559 µM)	135 µg/mL (≈ 571 µM)	1.28	93.3 µg/mL (≈ 395 µM)	1.12	0.99	1.4	70.7 µg/mL (≈ 299 µM)	102 µg/mL (≈ 430 µM)	1.84	136 µg/mL (≈ 574 µM)
COc1cccc2c1C(=O)c1c(O)c3c(c(O)c1C2=O)C[C@@](O)(C(=O)CO)C[C@@H]3O[C@H]1C[C@H](N)[C@H](O)[C@H](C)O1 [DOXORUBICIN]	< 0.025 µg/mL	–	–	< 0.025 µg/mL	0.13 µg/mL (≈ 0.239 µM)	< 0.025 µg/mL	–	0.14 µg/mL (≈ 0.258 µM)	–	–	–	0.085 µg/mL (≈ 0.156 µM)	0.025 µg/mL (≈ 0.046 µM)	–	< 0.025 µg/mL
